ChEMBL document CHEMBL1275429, “Pharmacodynamic characterization of ceftobiprole in experimental pneumonia caused by phenotypically diverse Staphylococcus aureus strains” (Antimicrob Agents Chemother, 2008)
In brackets after ≈: the same amount, converted by molar mass.

What was measured:
[1] = Tmax in neutropenic BALB/cAnNCr mouse infected with Staphylococcus aureus at 2.5 mg/kg, sc administered as single dose after 6 hrs of infection; format: ADME, organism-based; design: dose 2.5 mg/kg, route subcutaneous; conditions: in vivo
Procedure, shortened: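 Female BALB/cAnNCr mice (7-9 weeks, 15-22 g) made neutropenic with cyclophosphamide, 250 mg/kg i.p. on day -4 and 100 mg/kg i.p. on day -1. Infected by oral aspiration of HA-MRSA 56 (10^7 CFU/ml in 3% mucin/saline). Single s.c. dose in sterile water given 6 h post-challenge. Plasma (EDTA, citric acid-stabilized) taken at 0.25-4 h, six mice per time point. Assayed by validated HPLC (LOQ 0.01 µg/ml); one-compartment analysis.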

[2] = fT>MIC required for 50% inhibition of hospital acquired Staphylococcus aureus 152 infection in neutropenic BALB/cAnNCr mouse; format: functional
[3] = fT>MIC required for stasis inhibition of community acquired methicillin-resistant Staphylococcus aureus 147 infection in neutropenic BALB/cAnNCr mouse; format: functional
Procedure, shortened: (§1)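 Same neutropenic murine pneumonia model, with 24-h lung log10 CFU change (5 mice per group; 1–25 mg/kg s.c., 1–5 times daily). […] ED50, ED80 and stasis exposures were taken from a sigmoid Emax fit for each isolate.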

[4] = fCmax/MIC required for 80% inhibition of Staphylococcus aureus infection in neutropenic BALB/cAnNCr mouse; format: functional
[5] = Tmax in neutropenic BALB/cAnNCr mouse infected with Staphylococcus aureus at 25 mg/kg, sc administered as single dose after 6 hrs of infection; format: ADME, organism-based; design: dose 25 mg/kg, route subcutaneous; conditions: in vivo
Procedure, shortened: (§2)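 Neutropenic female mice (cyclophosphamide i.p. 250 mg/kg day −4, 100 mg/kg day −1) with HA-MRSA 56 pneumonia (oral inoculum, 10^7 CFU/ml in 3% mucin). Single s.c. dose in sterile water. Plasma by intracardiac puncture at 0.25–4 h, six mice per time point, stabilized with citric acid. Assayed by validated HPLC (LOQ 0.01 µg/ml). Parameters from one-compartment analysis.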

[6] = fT>MIC required for 50% inhibition of hospital acquired Staphylococcus aureus 149 infection in neutropenic BALB/cAnNCr mouse; format: functional
[7] = AUC (0 to infinity) in neutropenic BALB/cAnNCr mouse infected with Staphylococcus aureus at 10 mg/kg, sc administered as single dose after 6 hrs of infection; format: ADME, organism-based; design: time infinity, dose 10 mg/kg, route subcutaneous; conditions: plasma; procedure, shortened: as §2
[8] = fT>MIC required for stasis inhibition of hospital acquired methicillin-resistant Staphylococcus aureus 149 infection in neutropenic BALB/cAnNCr mouse; format: functional; procedure, shortened: as §1
[9] = fT>MIC required for 80% inhibition of community acquired methicillin-resistant Staphylococcus aureus 147 infection in neutropenic BALB/cAnNCr mouse; format: functional; procedure, shortened: as §1
[10] = fT>MIC required for 50% inhibition of hospital acquired methicillin-resistant Staphylococcus aureus 56 infection in neutropenic BALB/cAnNCr mouse; format: functional; procedure, shortened: as §1
[11] = fT>MIC required for 80% inhibition of methicillin-susceptible Staphylococcus aureus 25923 infection in neutropenic BALB/cAnNCr mouse; format: functional
[12] = fT>MIC required for stasis inhibition of community acquired methicillin-resistant Staphylococcus aureus 146 infection in neutropenic BALB/cAnNCr mouse; format: functional; procedure, shortened: as §1
[13] = fT>MIC required for 50% inhibition of Staphylococcus aureus infection in neutropenic BALB/cAnNCr mouse; format: functional
[14] = fT>MIC required for stasis inhibition of community acquired methicillin-resistant Staphylococcus aureus 144 infection in neutropenic BALB/cAnNCr mouse; format: functional; procedure, shortened: as §1
[15] = test system: Staphylococcus aureus; experiment: Antimicrobial activity against hospital acquired methicillin-resistant Staphylococcus aureus 152 by broth microdilution method; format: functional
Procedure, shortened: (§3)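 Broth microdilution run in triplicate following CLSI guidelines. Isolates were stored at –80°C in double-strength skim milk and subcultured twice on Trypticase soy agar with 5% sheep blood before testing.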

[16] = fT>MIC required for 80% inhibition of hospital acquired methicillin-resistant Staphylococcus aureus 152 infection in neutropenic BALB/cAnNCr mouse; format: functional; procedure, shortened: as §1
[17] = fT>MIC required for stasis inhibition of methicillin-susceptible Staphylococcus aureus 25923 infection in neutropenic BALB/cAnNCr mouse; format: functional
[18] = Elimination half life in neutropenic BALB/cAnNCr mouse infected with Staphylococcus aureus at 1 mg/kg, sc administered as single dose after 6 hrs of infection; format: ADME, organism-based; design: dose 1 mg/kg, route subcutaneous; conditions: in vivo; procedure, shortened: as §2
[19] = test system: Mus musculus; experiment: Volume of distribution in neutropenic BALB/cAnNCr mouse infected with Staphylococcus aureus at 1 mg/kg, sc administered as single dose after 6 hrs of infection; format: ADME, organism-based; design: dose 1 mg/kg, route subcutaneous; conditions: in vivo; procedure, shortened: as §2
[20] = fCmax/MIC in neutropenic BALB/cAnNCr mouse plasma infected with Staphylococcus aureus at 1 to 25 mg/kg, sc administered 1 to 5 times/day after 24 hrs by HPLC; format: functional; conditions: route subcutaneous
Procedure, shortened: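 Exposure indices used free plasma drug, correcting with 19% mouse protein binding supplied by the sponsor. The regimens were s.c. 1–25 mg/kg given 1–5 times daily for 24 h to neutropenic mice with S. aureus pneumonia. MICs were determined in triplicate by CLSI broth microdilution. PK came from the single-dose HPLC study.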

[21] = fT>MIC required for 80% inhibition of methicillin-susceptible Staphylococcus aureus […] infection in neutropenic BALB/cAnNCr mouse; format: functional
[22] = test system: Staphylococcus aureus; experiment: Antimicrobial activity against methicillin-susceptible Staphylococcus aureus 25923 infected in BALB/cAnNCr mouse assessed as decrease in bacterial density in lungs at 1 to 25 mg/kg, sc administered as 1 to 5 times/day after 24 hrs […] relative to control; format: functional; conditions: dose mg/kg 1-5; route subcutaneous
Procedure, shortened: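 Neutropenic mice given oral S. aureus inoculum (10^7 CFU/ml in 3% mucin). s.c. dosing of 1–25 mg/kg, once to five times daily, began 6 h post-infection and ran 24 h, five mice per group, with sham-treated controls. Lung homogenates were plated on blood and Columbia agar at 35°C up to 48 h. Log10 CFU/ml at 24 h was compared with untreated controls.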

[23] = fT>MIC required for stasis inhibition of methicillin-suceptible Staphylococcus aureus 29213 infection in neutropenic BALB/cAnNCr mouse; format: functional
[24] = test system: Staphylococcus aureus; experiment: Antimicrobial activity against hospital acquired methicillin-resistant Staphylococcus aureus 152 infected in BALB/cAnNCr mouse assessed as decrease in bacterial density in lungs at 1 to 25 mg/kg, sc administered as 1 to 5 times/day after 24 hrs […] relative to control; format: functional; conditions: route subcutaneous
Procedure, shortened: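 Female BALB/cAnNCr mice (7–9 weeks) were made neutropenic with cyclophosphamide i.p. at 250 mg/kg on day −4 and 100 mg/kg on day −1. Under isoflurane, mice received an oral inoculum in 3% mucin/saline, with nostrils blocked until aspiration. Drug (1–25 mg/kg s.c., once to five times daily, water vehicle) or sham started 6 h post-inoculation. Lungs were harvested at 24 h, homogenized and plated on blood and Columbia agar at 35°C. Mean log10 CFU/ml was compared with the 0-h untreated baseline; 5 mice per group.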

[25] = fT>MIC required for 80% inhibition of Staphylococcus aureus infection in neutropenic BALB/cAnNCr mouse; format: functional
[26] = test system: Staphylococcus aureus; experiment: Antimicrobial activity against methicillin-susceptible Staphylococcus aureus ATCC 29213 by broth microdilution method; format: functional; procedure, shortened: as §3

For `Nc1nc(/C(=N/O)C(=O)N[C@@H]2C(=O)N3C(C(=O)O)=C(/C=C4\CCN([C@@H]5CCNC5)C4=O)CS[C@H]23)ns1` [CEFTOBIPROLE], the Tmax [1] was 24.6 min, the “fT>MIC” value [2] was 14% and the “fT>MIC” value [3] was 14.9%. The fCmax/MIC [4] was 2, the Tmax [5] was 28.2 min and the “fT>MIC” value [6] was 8.6%. The AUC(0-inf) [7] was 15800 ng·h/mL, the “fT>MIC” value [8] was 6.6% and the “fT>MIC” value [9] was 21.6%. For the same compound, the “fT>MIC” value [10] was 13.7%, the “fT>MIC” value [11] was 10.2% and the “fT>MIC” value [12] was 5.6%. The “fT>MIC” value [13] was 12%, the “fT>MIC” value [14] was 13.6% and the MIC [15] was 0.5 µg/mL (≈ 0.935 µM). The “fT>MIC” value [16] was 15.9%, the “fT>MIC” value [17] was 7.6% and the half-life [18] was 15 min. For the same compound, the Vd [19] was 0.19 L/kg, the fCmax/MIC [20] was 1 and the “fT>MIC” value [21] was 19.5%. The log10cfu [22] was 4.2, the “fT>MIC” value [23] was 13.3% and the log10cfu [24] was 3.8. For the same compound, the “fT>MIC” value [25] was 17% and the MIC [26] was 0.25 µg/mL (≈ 0.468 µM).
